Source: PubChem BioAssay (The Scripps Research Institute Molecular Screening Center)
Most compounds without a hit are left out; they make up all but 1.8% or so of the library.
CHRM5 agonist – CHRM5 agonism in calcium assay | P08912 | CHO-K1 hM5 cells, Fluo-8 calcium fluorescence; 0% DMSO wells, 100% maximal acetylcholine response | activation, % at 3 µM | actives 0.19% (n = 360,000);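 active = activation above the run's mean over test compounds plus 3 SD, cut at about 23% in these data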;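 also: signal is peak over basal fluorescence ratio across the kinetic read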
CHRM5 PAM – potentiates acetylcholine response at human M5 receptor; actives 0.3% (n = 360,000); CHO-K1 hM5, Fluo-8 calcium, ACh EC20 PAM; 0% = ACh EC20, 100% = ACh EC100; P08912; activation, % at 3 µM; AID 624038;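 active = activation above the run cutoff, the mean activation of all test compounds plus 3 SD, cut at about 18% in these data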
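Assay system – human M5 receptor in CHO-K1 cells · Read-out – % activation, ACh-normalized · Technique – Fluo-8 calcium fluorescence · Dosing – single-point, 3 µM nominal · Incubation – Fluo-8 loading 80 min at 37 °C plus 30 min room temperature · Repeats – singlicate, one well per test compound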
M4 ag – agonists of human muscarinic M4 receptor (CHRM4); P08173; CHO-K1 hM4/Gqi5, Fluo-8 calcium fluorescence; vehicle 0%, full acetylcholine response 100%; activation, % at 3 µM; actives 0.14% (n = 360,000); AID 624127;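 active = activation above the run mean over all test wells plus 3 SD, cut at about 32% in these data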;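 also: peak over basal fluorescence ratio per well then scaled between controls; 0% = DMSO wells and 100% = acetylcholine at EC100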
Target sequence (P08173 whole entry, looked up): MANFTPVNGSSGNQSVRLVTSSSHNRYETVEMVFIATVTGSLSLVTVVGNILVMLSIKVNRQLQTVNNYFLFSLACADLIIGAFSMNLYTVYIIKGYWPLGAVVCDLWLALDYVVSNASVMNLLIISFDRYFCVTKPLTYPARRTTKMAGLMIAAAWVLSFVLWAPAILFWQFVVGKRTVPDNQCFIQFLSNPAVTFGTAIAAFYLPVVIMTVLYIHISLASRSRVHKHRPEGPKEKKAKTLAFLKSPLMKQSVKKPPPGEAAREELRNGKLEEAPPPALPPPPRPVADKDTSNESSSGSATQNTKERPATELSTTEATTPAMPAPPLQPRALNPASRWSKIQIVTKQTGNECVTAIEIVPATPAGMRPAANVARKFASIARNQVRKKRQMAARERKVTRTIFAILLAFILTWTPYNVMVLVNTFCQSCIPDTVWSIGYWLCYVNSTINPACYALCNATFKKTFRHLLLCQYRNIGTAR
M4 antag – blocks acetylcholine activation of human M4 receptor. inhibition, % at 3 µM. actives 0.73% (n = 360,000). CHO-hM4 cells, ACh EC80, Fluo-8 calcium fluorescence. AID 624125;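 active = inhibition above its plate's cutoff, the mean inhibition of sample wells plus 3 SD, cut at about 27% in these data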;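 also: 0% = acetylcholine EC80 with DMSO and 100% = DMSO without agonist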
CHRM4 PAM – CHRM4 positive allosteric modulation | CHO-K1 hM4/Gqi5, Fluo-8 calcium fluorescence, ACh EC20; 0% = ACh EC20, 100% = maximal ACh | actives 0.4% (n = 360,000) | P08173 | activation, % at 3 µM;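 active = activation above its plate's cutoff, the mean activation of sample wells plus 3 SD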
M5 antag – CHRM5 antagonism in calcium assay | CHO-hM5 cells, Fluo-8 calcium fluorescence, ACh EC80 | actives 0.59% (n = 360,000) | P08912 | inhibition, % at 3 µM;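 active = inhibition above a per-plate cutoff, the mean of that plate's test compounds plus 3 SD, cut at about 27% in these data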;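 also: 0% = acetylcholine EC80 with DMSO and 100% = DMSO without agonist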
* hit, by the source's call.

Results for CCN(C(=O)CN1C(=O)NC(c2ccccc2)(c2ccc(C)c(C)c2)C1=O)C1CCCCC1 (configuration not stated) ?
CHRM5 agonist: -4; CHRM5 PAM: 0; M4 ag: 4; M4 antag: -4; CHRM4 PAM: 2; M5 antag: -5

Results for CN(Cc1ccccc1)c1nc2c(c(=O)n(C)c(=O)n2C)n1CCCc1ccccc1 ?
CHRM5 agonist: -5; CHRM5 PAM: -16; M4 ag: 3; M4 antag: 27*; CHRM4 PAM: -10; M5 antag: 13

Results for C[C@H](CO)N1C[C@H](C)[C@@H](CN(C)C(=O)c2ccc3ccn(C)c3c2)OCc2cn(nn2)CCCC1=O ?
CHRM5 agonist: 1; CHRM5 PAM: -3; M4 ag: 0; M4 antag: -6; CHRM4 PAM: 5; M5 antag: 1

What do the screens show for `O=C(CN1CCc2ccccc2C1)Nc1ccc(OC(F)(F)F)cc1`?
CHRM5 agonist: -7; CHRM5 PAM: -20; M4 ag: -1; M4 antag: 82*; CHRM4 PAM: -16; M5 antag: 18

What do the screens show for `Cc1cccc(OC(=O)n2c(=S)oc3cc(Cl)ccc32)c1`?
CHRM5 agonist: -1; CHRM5 PAM: 0; M4 ag: 4; M4 antag: 22; CHRM4 PAM: 30*; M5 antag: -4

What do the screens show for `CCOc1ccccc1NC(=S)N1CCN(c2cccc(OC)c2)CC1`?
CHRM5 agonist: 1; CHRM5 PAM: 2; M4 ag: 2; M4 antag: -2; CHRM4 PAM: -3; M5 antag: 8

Results for CN(c1ccccc1)S(=O)(=O)c1cccc(NC(=O)c2cccc(C#N)c2)c1 ?
CHRM5 agonist: 6; CHRM5 PAM: -16; M4 ag: 20; M4 antag: 9; CHRM4 PAM: -12; M5 antag: 33*

Results for COc1cc(NC(=O)COc2ccc(-n3ccnc3)cc2)cc(OC)c1 ?
CHRM5 agonist: 3; CHRM5 PAM: -10; M4 ag: 7; M4 antag: 7; CHRM4 PAM: -9; M5 antag: 11

Results for O=C(O)c1ccn2c(C(=O)c3ccccc3)c(-c3ccccc3)cc2c1 ?
CHRM5 agonist: 1; CHRM5 PAM: 3; M4 ag: 2; M4 antag: -13; CHRM4 PAM: -14; M5 antag: -13

How did O=C(Nc1ccccc1)Nc1ccc(-n2ccc(C(F)(F)F)n2)cc1 do in these assays?
CHRM5 agonist: 6; CHRM5 PAM: -36; M4 ag: 25; M4 antag: 45*; CHRM4 PAM: -62; M5 antag: 51*

What do the screens show for `O=c1cc2oc3cc(O)c(O)cc3c(-c3ccccc3O)c-2cc1O`?
CHRM5 agonist: 10; CHRM5 PAM: -7; M4 ag: 24; M4 antag: 5; CHRM4 PAM: -10; M5 antag: 14

How did COc1ccc(Cl)cc1NC(=O)CSc1sc2c(O)cc(=O)[nH]c2c1C#N do in these assays?
CHRM5 agonist: -1; CHRM5 PAM: 15; M4 ag: 7; M4 antag: 4; CHRM4 PAM: 23*; M5 antag: 19

What do the screens show for `COc1ccc(N/C=C(\C#N)c2nc3ccccc3n2C)c(OC)c1`?
CHRM5 agonist: -2; CHRM5 PAM: -10; M4 ag: 7; M4 antag: 28*; CHRM4 PAM: -15; M5 antag: 11

What do the screens show for `CC(C)=CCCC1=CCC(/C=N/NC(N)=O)C(C)C1` (configuration not stated)?
CHRM5 agonist: 0; CHRM5 PAM: 11; M4 ag: 1; M4 antag: 1; CHRM4 PAM: 17; M5 antag: -6

Results for CN(C(=O)COC(=O)CNC(=O)c1sc2ccccc2c1Cl)C1CCS(=O)(=O)C1 (configuration not stated) ?
CHRM5 agonist: 3; CHRM5 PAM: 0; M4 ag: 2; M4 antag: 14; CHRM4 PAM: 5; M5 antag: 5

How did Cn1nnnc1SCCNCc1cc(Cl)ccc1OCc1ccccc1 do in these assays?
CHRM5 agonist: -1; CHRM5 PAM: -17; M4 ag: 12; M4 antag: -1; CHRM4 PAM: -15; M5 antag: 14

What do the screens show for `COc1ccccc1CNc1nc(NCc2ccc3occc3c2)c2sccc2n1`?
CHRM5 agonist: 2; CHRM5 PAM: -18; M4 ag: 12; M4 antag: 22; CHRM4 PAM: -9; M5 antag: 43*

Results for Cc1ccnc2nc(C(=O)NC3=NCCS3)nn12 ?
CHRM5 agonist: -3; CHRM5 PAM: -2; M4 ag: 2; M4 antag: -21; CHRM4 PAM: 26*; M5 antag: -6

Results for Cc1ccc(C(=O)Nc2cccc(C(=O)NCc3ccccc3)c2)o1 ?
CHRM5 agonist: -4; CHRM5 PAM: -6; M4 ag: 4; M4 antag: 27*; CHRM4 PAM: -1; M5 antag: 12

How did O=[N+]([O-])c1cnc(Sc2ccncn2)s1 do in these assays?
CHRM5 agonist: 1; CHRM5 PAM: -7; M4 ag: 17; M4 antag: 32*; CHRM4 PAM: -7; M5 antag: 19

What do the screens show for `Cc1cc(C)cc(N(CCC(=O)Nc2nnc(C3CC3)s2)S(=O)(=O)c2ccc(Cl)cc2)c1`?
CHRM5 agonist: 1; CHRM5 PAM: 2; M4 ag: 0; M4 antag: 1; CHRM4 PAM: 21*; M5 antag: 4

How did COc1ccc(-c2ccc(C(=O)NCc3ccncc3)c3occc23)c(C)c1 do in these assays?
CHRM5 agonist: 5; CHRM5 PAM: -18; M4 ag: 16; M4 antag: 20; CHRM4 PAM: -7; M5 antag: 32*

What do the screens show for `COc1ccccc1C(=O)NCCC(=O)NCc1ccncc1`?
CHRM5 agonist: -7; CHRM5 PAM: 5; M4 ag: 1; M4 antag: -3; CHRM4 PAM: 1; M5 antag: 9

Results for CCOC(=O)C1CCCN(C(=S)Nc2cccc(Cl)c2C)C1 (configuration not stated) ?
CHRM5 agonist: 28*; CHRM5 PAM: -17; M4 ag: 2; M4 antag: 6; CHRM4 PAM: 0; M5 antag: 11

What do the screens show for `CN(CCC#N)C(=O)c1cc2c(s1)-c1ccccc1SC2`?
CHRM5 agonist: -3; CHRM5 PAM: -1; M4 ag: 2; M4 antag: -6; CHRM4 PAM: 4; M5 antag: 7
